CHRM5 PAM = potentiates acetylcholine response at human M5 receptor. P08912. CHO-K1 hM5, Fluo-8 calcium, ACh EC20 PAM; 0% = ACh EC20, 100% = ACh EC100. activation, % at 3 µM. 0.3% of 360,000 active. AID 624038;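 active = activation above the run cutoff, the mean activation of all test compounds plus 3 SD, cut at about 18% in these data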
Target sequence (P08912 whole entry, looked up): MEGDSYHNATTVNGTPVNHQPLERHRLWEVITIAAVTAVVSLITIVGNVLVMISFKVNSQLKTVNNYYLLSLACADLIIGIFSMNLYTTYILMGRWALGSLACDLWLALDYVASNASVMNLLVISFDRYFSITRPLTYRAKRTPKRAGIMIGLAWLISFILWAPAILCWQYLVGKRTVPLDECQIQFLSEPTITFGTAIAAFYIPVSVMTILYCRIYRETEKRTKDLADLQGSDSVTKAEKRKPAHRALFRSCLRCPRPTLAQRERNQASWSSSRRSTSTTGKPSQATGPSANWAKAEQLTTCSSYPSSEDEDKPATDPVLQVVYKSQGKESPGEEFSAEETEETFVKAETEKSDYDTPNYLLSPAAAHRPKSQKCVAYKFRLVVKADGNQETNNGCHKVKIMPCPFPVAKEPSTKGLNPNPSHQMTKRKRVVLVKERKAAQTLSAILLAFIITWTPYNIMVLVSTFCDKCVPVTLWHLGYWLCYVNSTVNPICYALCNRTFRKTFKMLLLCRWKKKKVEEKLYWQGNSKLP
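Probe or stimulus: acetylcholine, EC20 level; Assay system: human M5 receptor in CHO-K1 cells; Schedule: compound preincubation 140 s before EC20 acetylcholine addition; Technique: intracellular calcium via Fluo-8 fluorescence; Dosing: single-point, 3 µM nominal; Read-out basis: percent activation from peak-over-basal fluorescence ratio, scaled EC20-to-EC100 acetylcholine; Repeats: one well per compound, no replicates.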
M4 antag = CHRM4 antagonism in calcium assay; CHO-hM4 cells, ACh EC80, Fluo-8 calcium fluorescence; AID 624125; inhibition, % at 3 µM; 0.73% of 360,000 active; P08173;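 active = inhibition above its plate's cutoff, the mean inhibition of sample wells plus 3 SD, cut at about 27% in these data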;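 also: 0% = acetylcholine EC80 with DMSO and 100% = DMSO without agonist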
CHRM5 antagonist = CHRM5 antagonism in calcium assay; CHO-hM5 cells, Fluo-8 calcium fluorescence, ACh EC80; inhibition, % at 3 µM; 0.59% of 360,000 active;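 active = inhibition above a per-plate cutoff, the mean of that plate's test compounds plus 3 SD, cut at about 27% in these data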;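 also: 0% = acetylcholine EC80 with DMSO and 100% = DMSO without agonist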
M5 ag = CHRM5 agonism in calcium assay; activation, % at 3 µM; CHO-K1 hM5 cells, Fluo-8 calcium fluorescence; 0% DMSO wells, 100% maximal acetylcholine response; AID 624037; P08912; 0.19% of 360,000 active;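 active = activation above the run's mean over test compounds plus 3 SD, cut at about 23% in these data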;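 also: signal is peak over basal fluorescence ratio across the kinetic read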
CHRM4 agonist = CHRM4 agonism in calcium assay; P08173; CHO-K1 hM4/Gqi5, Fluo-8 calcium fluorescence; vehicle 0%, full acetylcholine response 100%; activation, % at 3 µM; 0.14% of 360,000 active; AID 624127;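 active = activation above the run mean over all test wells plus 3 SD, cut at about 32% in these data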;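 also: peak over basal fluorescence ratio per well then scaled between controls; 0% = DMSO wells and 100% = acetylcholine at EC100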
CHRM4 PAM = potentiates acetylcholine response at human M4 receptor; P08173; CHO-K1 hM4/Gqi5, Fluo-8 calcium fluorescence, ACh EC20; 0% = ACh EC20, 100% = maximal ACh; activation, % at 3 µM; 0.4% of 360,000 active;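 active = activation above its plate's cutoff, the mean activation of sample wells plus 3 SD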
The depositor's hits bear a star. This is a sample that favours compounds with a hit; in the whole collection about 1.8% have one here.

SMILES | CHRM5 PAM | M4 antag | CHRM5 antagonist | M5 ag | CHRM4 agonist | CHRM4 PAM
CCCCCC[n+]1c(-c2ccc(Cl)cc2Cl)csc1Nc1ccccc1 | -3 | -10 | -4 | 0 | 0 | 1
COc1ccc(N2C(=O)Cc3c2nc(N)c(C#N)c3N)cc1 | 6 | 28* | -2 | 5 | 2 | 10
CN1CCC2(CC1)N=C(c1ccc(F)cc1)C(=S)N2C(=O)c1ccc(C(C)(C)C)cc1 | -21 | 5 | 33* | -10 | 2 | -2
Cc1n[nH]c(C)c1CCNC(=O)C1CCC(=O)N(CCc2cccc(F)c2)C1 (configuration not stated) | 24* | -8 | -6 | 3 | 0 | 10
CC1(C(=O)NCc2ccc(Cl)cc2)CCN1C(=O)Cc1ccc(Cl)cc1Cl (configuration not stated) | -6 | -4 | 7 | -2 | 1 | -1
CCOC(=O)C1(C)CCN1C(=O)c1ccc(Cl)nc1 (configuration not stated) | 8 | -25 | -9 | -1 | 1 | 6
CCCNC(=S)Nc1cccc(C(F)(F)F)c1 | 1 | -1 | 2 | 1 | 1 | 6
CN(C)CC/C=C1/c2ccccc2Sc2c(O)cc(Cl)cc21 | -16 | 50* | 98* | -6 | 2 | -15
O=C(C[C@@H]1C/C=C/CC[C@@H](Cc2ccc(F)cc2)C(=O)O[C@@H](c2ccccc2)CNC1=O)NCCO | -26 | 8 | 31* | 1 | 10 | -4
O=C(Cc1ccc(NC(=O)C2CCCN(C(=O)C3CCCCC3)C2)cc1)Nc1cccc(C(=O)N2CCCC2)c1 (configuration not stated) | -5 | -1 | 8 | 1 | -2 | 17*
O=C1Nc2ccc(Br)cc2/C1=C/C(=O)c1ccc2c(c1)OCO2 | 4 | 47* | 22 | 34* | 5 | -29
COc1cc(-c2cc(NC(C)=O)c3ncc(-c4ccc(C(C)=O)cc4)n3c2)cc(OC)c1OC | -10 | 14 | 15 | 1 | 15 | -11
CC1(C(=O)Nc2cccc3cccnc23)CCN1Cc1cccc2c1OCO2 (configuration not stated) | -3 | -8 | -5 | -1 | -1 | 2
CC1(C(=O)Nc2cccc(OC(F)(F)F)c2)Cc2c(-c3cccc(C(N)=O)c3)ccnc2O1 (configuration not stated) | -6 | -11 | 4 | 3 | 12 | 1
COc1ccc(S(=O)(=O)N2CC3CCCN3c3ccc(C(F)(F)F)cc32)cc1 (configuration not stated) | -6 | 30* | 1 | -2 | 0 | -15
COCCN1C(=O)COc2ccccc2C1C(=O)NC1CCCCC1 (configuration not stated) | -5 | 8 | 14 | 0 | 0 | -5
C[C@@H]1CC[C@]2(O[C@H](CCO)C[C@@H](O)[C@@H]2O)O1 | 25* | -2 | -2 | 4 | -1 | 14
CSc1cc(C)nc(N(C)C(C)=O)n1 | -5 | -12 | 7 | 1 | 0 | 19*
C=CCSc1nsc(NC(=O)Nc2ccc(F)cc2)n1 | -21 | 14 | 33* | 3 | 11 | -9
COCCCOc1ccnc(CS(=O)c2nc3ccccc3[nH]2)c1C (configuration not stated) | -4 | -33 | -4 | 0 | 4 | -1
O=C(Nc1ccc(F)c(Cl)c1)C1Cc2c(-c3ccccc3Oc3ccccc3)ccnc2O1 (configuration not stated) | -1 | -6 | -2 | -1 | 1 | 3
C[C@H](NC(=O)[C@@H]1Cc2ccccc2CN1)C(=O)Nc1ccc2c(c1)OCCO2 | 20* | -11 | -21 | -3 | 1 | 5
C[C@@H]1CC[C@H](O)/C=C/C(=O)O[C@H](C)CC[C@H](O)/C=C/C(=O)O1 | -10 | -4 | 5 | 37* | 1 | 0
CCc1nc2ccc(C(=O)NCCCN3CCCC3=O)cn2c1N(C)C(=O)c1cccc(OC)c1 | -2 | -3 | 10 | 2 | 1 | 3
CCN(CC)c1ccc(C(=C2C=CC(=[N+](CC)CC)C=C2)c2ccc(N(CC)CC)cc2)cc1 | -17 | 43* | 36* | 19 | 11 | -9
SMILES | CHRM5 PAM | M4 antag | CHRM5 antagonist | M5 ag | CHRM4 agonist | CHRM4 PAM
COc1cccc(NC(=O)Nc2ccc3nsnc3c2)c1 | -16 | 9 | 54* | 5 | 21 | -12
CCC(=O)N1CCc2cc(S(=O)(=O)CCC(=O)N3CCN(c4ccc(Cl)cc4)CC3)ccc21 | -12 | 2 | 28* | 2 | 12 | -6
Clc1cccc(Cl)c1/C=N/Nc1c(Cl)cncc1Cl | 28* | 4 | -15 | 5 | 0 | -1
C=CCOc1cccn2c(N(C)C(=O)c3ccncc3)c(CC)nc12 | -2 | 11 | 2 | 1 | 1 | 3
C/C=C/c1cccc(-c2nc(C(=O)NC3Cc4ccccc4C3)cc3c2[C@@H](CCO)N(C(C)=O)C3)c1 | -2 | -3 | 13 | -1 | 2 | 1
Cc1cc2c(cc1C)-n1nnnc1C(N1CCN(c3ccccn3)CC1)C(c1ccc3c(c1)OCO3)=N2 (configuration not stated) | -7 | -4 | 15 | -2 | 3 | 1
Cc1ccc(C)c(OCc2cc(C(=O)N(C)Cc3nccs3)no2)c1 | -8 | 9 | 28* | -4 | 6 | -4
Cc1cc(C)c2c(N)c(C(=O)NC3CC3)sc2n1 | 3 | 67* | 1 | 0 | 56* | 34*
O=c1ccc(-c2nc3ccccc3n2C(CCc2ccccc2)c2nc3ccccc3[nH]2)c[nH]1 (configuration not stated) | 2 | -4 | -2 | 0 | 1 | 10
O=C(Nc1ccc(Br)c(C(F)(F)F)c1)c1ccccc1 | -16 | 0 | 10 | -3 | 7 | -10
CC1(c2ccc([N+](=O)[O-])cc2)NC(=O)N(CC(=O)c2ccc3c(c2)OCO3)C1=O (configuration not stated) | -15 | -7 | 6 | 36* | 33* | -6
CCOC(=O)N1CCN(C(=O)CCCCn2c(=S)[nH]c3ccsc3c2=O)CC1 | 12 | -20 | -5 | 3 | 0 | 19*
COC(=O)C(C(=O)OC)c1ncccc1NS(=O)(=O)c1ccc(C)cc1 | 18 | -5 | -11 | 0 | 1 | 14
Oc1ccc(-c2n[nH]c(C(F)(F)F)c2-c2ccccc2)c(O)c1 | -15 | 47* | 64* | 2 | 29 | -19
COc1ccc(C(C(=O)NC2CCCCC2)N(CC2CCCO2)C(=O)C2COc3ccccc3O2)cc1OC (configuration not stated) | 33* | -12 | -16 | -3 | 1 | 13
CCc1ccc(Cn2nnc(C(=O)Nc3cccc(C)c3)c2N)cc1 | -3 | 5 | 3 | 6 | 4 | 2
Cn1c(N=Nc2ccc(N3CCOCC3)cc2)[n+](C)c2ccccc21 | 2 | 2 | -1 | 3 | -1 | 3
